Results as given in ChEMBL document CHEMBL1938258, “Discovery and molecular docking of quinolyl-thienyl chalcones as anti-angiogenic agents targeting VEGFR-2 tyrosine kinase” (Bioorg Med Chem Lett, 2012).

Tested on: HUVEC
Experiment: Antiangiogenic activity against VEGF-stimulated HUVEC cells after 72 hrs by BrdU method
Format: functional, cell-based
Details: Homo sapiens
In short: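 HUVEC grown overnight at 37 °C, 5% CO2 in 5% FBS medium on type 1 collagen-coated plates. Medium replaced by serum-free medium with graded inhibitor concentrations, then VEGF (10 ng/ml) added 30 min later. Cells incubated a further 72 h, with BrdU present for the last 18–24 h. IC50 taken as K from the fit y = Vmax(1 − x/(K+x)).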

Row | SMILES | IC50 [nM]
1 | Cc1csc(C(=O)/C=C/c2cc3cc(C)ccc3nc2Cl)c1 | 106
2 | Cc1ccc2nc(Cl)c(/C=C/C(=O)c3ccsc3)cc2c1 | 107
3 | Cc1ccc2nc(Cl)c(/C=C/C(=O)c3sccc3C)cc2c1 | 127
4 | Cc1ccc2nc(Cl)c(/C=C/C(=O)c3ccc(C)s3)cc2c1 | 128
5 | Cc1ccc2nc(Cl)c(/C=C/C(=O)c3cc(C)sc3C)cc2c1 | 229
6 | Cc1ccc2nc(Cl)c(/C=C/C(=O)c3sccc3Cl)cc2c1 | 37.5
7 | Cc1ccc2nc(Cl)c(/C=C/C(=O)c3ccc(Cl)s3)cc2c1 | 59.4
8 | Cc1ccc2nc(Cl)c(/C=C/C(=O)c3cc(Cl)sc3Cl)cc2c1 | 26.2
9 | Cc1ccc2nc(Cl)c(/C=C/C(=O)c3sccc3Br)cc2c1 | 61.9
10 | Cc1ccc2nc(Cl)c(/C=C/C(=O)c3ccc(Br)s3)cc2c1 | 88.4
11 | Cc1ccc2nc(Cl)c(/C=C/C(=O)c3ccc(I)s3)cc2c1 | 129
12 | Cc1ccc2cc(/C=C/C(=O)c3ccsc3)c(Cl)nc2c1 | 107
13 | Cc1ccc2cc(/C=C/C(=O)c3sccc3C)c(Cl)nc2c1 | 124
14 | Cc1csc(C(=O)/C=C/c2cc3ccc(C)cc3nc2Cl)c1 | 98.9
15 | Cc1ccc2cc(/C=C/C(=O)c3ccc(C)s3)c(Cl)nc2c1 | 102
16 | Cc1ccc2cc(/C=C/C(=O)c3cc(C)sc3C)c(Cl)nc2c1 | 294

Row | SMILES | IC50 [nM]
17 | Cc1ccc2cc(/C=C/C(=O)c3sccc3Cl)c(Cl)nc2c1 | 34
18 | Cc1ccc2cc(/C=C/C(=O)c3ccc(Cl)s3)c(Cl)nc2c1 | 49.5
19 | Cc1ccc2cc(/C=C/C(=O)c3cc(Cl)sc3Cl)c(Cl)nc2c1 | 21.8
20 | Cc1ccc2cc(/C=C/C(=O)c3sccc3Br)c(Cl)nc2c1 | 61.9
21 | Cc1ccc2cc(/C=C/C(=O)c3ccc(Br)s3)c(Cl)nc2c1 | 83.6
22 | Cc1ccc2cc(/C=C/C(=O)c3ccc(I)s3)c(Cl)nc2c1 | 135
23 | Cc1cccc2cc(/C=C/C(=O)c3ccsc3)c(Cl)nc12 | 291
24 | Cc1ccsc1C(=O)/C=C/c1cc2cccc(C)c2nc1Cl | 189
25 | Cc1csc(C(=O)/C=C/c2cc3cccc(C)c3nc2Cl)c1 | 153
26 | Cc1ccc(C(=O)/C=C/c2cc3cccc(C)c3nc2Cl)s1 | 145
27 | Cc1cccc2cc(/C=C/C(=O)c3sccc3Cl)c(Cl)nc12 | 91.5
28 | Cc1cccc2cc(/C=C/C(=O)c3ccc(Cl)s3)c(Cl)nc12 | 116
29 | Cc1cccc2cc(/C=C/C(=O)c3cc(Cl)sc3Cl)c(Cl)nc12 | 295
30 | Cc1cccc2cc(/C=C/C(=O)c3sccc3Br)c(Cl)nc12 | 187
31 | Cc1cccc2cc(/C=C/C(=O)c3ccc(Br)s3)c(Cl)nc12 | 243
32 | Cc1cccc2cc(/C=C/C(=O)c3ccc(I)s3)c(Cl)nc12 | 284

Target: Vascular endothelial growth factor receptor 2 (Homo sapiens, UniProt P35968)
Experiment: Inhibition of VEGFR-2 after 1 hr by fluorescence polarization assay
Details: not given
In short: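 VEGFR kinase protein in a fluorescence polarization tyrosine kinase kit. Buffer was 20 mM HEPES pH 7.4, 5 mM MgCl2, 2 mM MnCl2, Na3VO4, ATP, 200 ng/mL enzyme and 1 ng/mL poly(Glu,Tyr) 4:1. After 1 h the reaction was stopped with 6 mM EDTA. Anti-phosphotyrosine antibody and PTK green tracer were added, and FP was read after 30 min at room temperature.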

Vascular endothelial growth factor receptor 2, sequence (P35968 whole entry): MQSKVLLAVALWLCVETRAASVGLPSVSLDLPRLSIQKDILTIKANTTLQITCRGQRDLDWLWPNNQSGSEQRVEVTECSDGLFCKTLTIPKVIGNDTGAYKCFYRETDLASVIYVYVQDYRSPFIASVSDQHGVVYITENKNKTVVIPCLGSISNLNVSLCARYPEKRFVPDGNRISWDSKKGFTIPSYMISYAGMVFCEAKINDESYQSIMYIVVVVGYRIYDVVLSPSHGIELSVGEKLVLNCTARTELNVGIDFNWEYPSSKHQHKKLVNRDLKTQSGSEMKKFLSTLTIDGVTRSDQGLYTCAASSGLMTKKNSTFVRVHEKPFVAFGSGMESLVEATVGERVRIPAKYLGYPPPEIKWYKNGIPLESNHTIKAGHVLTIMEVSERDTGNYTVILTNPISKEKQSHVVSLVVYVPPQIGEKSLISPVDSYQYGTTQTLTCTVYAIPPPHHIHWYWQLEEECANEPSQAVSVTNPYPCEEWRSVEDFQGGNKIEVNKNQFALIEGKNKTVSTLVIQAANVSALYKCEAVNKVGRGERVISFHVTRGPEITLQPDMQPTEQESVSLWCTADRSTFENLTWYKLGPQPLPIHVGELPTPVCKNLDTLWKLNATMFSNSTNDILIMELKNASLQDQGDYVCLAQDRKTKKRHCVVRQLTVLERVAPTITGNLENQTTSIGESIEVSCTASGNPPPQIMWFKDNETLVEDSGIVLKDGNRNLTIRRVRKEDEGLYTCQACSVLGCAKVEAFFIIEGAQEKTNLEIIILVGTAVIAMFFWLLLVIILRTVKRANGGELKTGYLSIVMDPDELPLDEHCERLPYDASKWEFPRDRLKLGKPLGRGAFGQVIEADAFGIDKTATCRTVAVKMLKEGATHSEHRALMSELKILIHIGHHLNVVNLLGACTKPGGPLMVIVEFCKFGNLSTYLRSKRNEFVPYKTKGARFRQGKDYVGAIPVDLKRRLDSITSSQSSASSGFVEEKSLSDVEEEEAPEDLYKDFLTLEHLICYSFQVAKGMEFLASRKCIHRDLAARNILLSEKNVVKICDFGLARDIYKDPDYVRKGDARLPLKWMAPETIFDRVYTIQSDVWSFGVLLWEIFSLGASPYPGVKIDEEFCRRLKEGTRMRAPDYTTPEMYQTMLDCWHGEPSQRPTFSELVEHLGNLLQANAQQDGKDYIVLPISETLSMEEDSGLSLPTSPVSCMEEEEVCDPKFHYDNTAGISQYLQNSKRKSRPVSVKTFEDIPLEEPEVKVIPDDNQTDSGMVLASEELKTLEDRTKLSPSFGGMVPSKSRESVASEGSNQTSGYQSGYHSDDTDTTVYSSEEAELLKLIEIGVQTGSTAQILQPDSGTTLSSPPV

Row | SMILES | IC50 [nM]
33 | Cc1csc(C(=O)/C=C/c2cc3cc(C)ccc3nc2Cl)c1 | 169
34 | Cc1ccc2nc(Cl)c(/C=C/C(=O)c3ccsc3)cc2c1 | 287
35 | Cc1ccc2nc(Cl)c(/C=C/C(=O)c3sccc3C)cc2c1 | 185
36 | Cc1ccc2nc(Cl)c(/C=C/C(=O)c3ccc(C)s3)cc2c1 | 176
37 | Cc1ccc2nc(Cl)c(/C=C/C(=O)c3cc(C)sc3C)cc2c1 | 453
38 | Cc1ccc2nc(Cl)c(/C=C/C(=O)c3sccc3Cl)cc2c1 | 87.1
39 | Cc1ccc2nc(Cl)c(/C=C/C(=O)c3ccc(Cl)s3)cc2c1 | 107
40 | Cc1ccc2nc(Cl)c(/C=C/C(=O)c3cc(Cl)sc3Cl)cc2c1 | 81.4
41 | Cc1ccc2nc(Cl)c(/C=C/C(=O)c3sccc3Br)cc2c1 | 129
42 | Cc1ccc2nc(Cl)c(/C=C/C(=O)c3ccc(Br)s3)cc2c1 | 113
43 | Cc1ccc2nc(Cl)c(/C=C/C(=O)c3ccc(I)s3)cc2c1 | 154
44 | Cc1ccc2cc(/C=C/C(=O)c3ccsc3)c(Cl)nc2c1 | 208
45 | Cc1ccc2cc(/C=C/C(=O)c3sccc3C)c(Cl)nc2c1 | 157
46 | Cc1csc(C(=O)/C=C/c2cc3ccc(C)cc3nc2Cl)c1 | 139
47 | Cc1ccc2cc(/C=C/C(=O)c3ccc(C)s3)c(Cl)nc2c1 | 130
48 | Cc1ccc2cc(/C=C/C(=O)c3cc(C)sc3C)c(Cl)nc2c1 | 561
49 | Cc1ccc2cc(/C=C/C(=O)c3sccc3Cl)c(Cl)nc2c1 | 82.7

Row | SMILES | IC50 [nM]
50 | Cc1ccc2cc(/C=C/C(=O)c3ccc(Cl)s3)c(Cl)nc2c1 | 92.2
51 | Cc1ccc2cc(/C=C/C(=O)c3cc(Cl)sc3Cl)c(Cl)nc2c1 | 73.4
52 | Cc1ccc2cc(/C=C/C(=O)c3sccc3Br)c(Cl)nc2c1 | 112
53 | Cc1ccc2cc(/C=C/C(=O)c3ccc(Br)s3)c(Cl)nc2c1 | 104
54 | Cc1ccc2cc(/C=C/C(=O)c3ccc(I)s3)c(Cl)nc2c1 | 148
55 | Cc1cccc2cc(/C=C/C(=O)c3ccsc3)c(Cl)nc12 | 389
56 | Cc1ccsc1C(=O)/C=C/c1cc2cccc(C)c2nc1Cl | 267
57 | Cc1csc(C(=O)/C=C/c2cc3cccc(C)c3nc2Cl)c1 | 233
58 | Cc1ccc(C(=O)/C=C/c2cc3cccc(C)c3nc2Cl)s1 | 262
59 | Cc1cc(C(=O)/C=C/c2cc3cccc(C)c3nc2Cl)c(C)s1 | > 1000
60 | Cc1cccc2cc(/C=C/C(=O)c3sccc3Cl)c(Cl)nc12 | 130
61 | Cc1cccc2cc(/C=C/C(=O)c3ccc(Cl)s3)c(Cl)nc12 | 189
62 | Cc1cccc2cc(/C=C/C(=O)c3cc(Cl)sc3Cl)c(Cl)nc12 | 358
63 | Cc1cccc2cc(/C=C/C(=O)c3sccc3Br)c(Cl)nc12 | 313
64 | Cc1cccc2cc(/C=C/C(=O)c3ccc(Br)s3)c(Cl)nc12 | 367
65 | Cc1cccc2cc(/C=C/C(=O)c3ccc(I)s3)c(Cl)nc12 | 482
